An excerpt weighted towards active compounds, which were near 3.2% of everything screened.
TRPML3 ag: agonists of human TRPML3 channel | AID 1448 | Q8TDD5 | activation, % at 3 µM | HEK293 TRPML3-YFP, Fluo-8 calcium fluorescence; 100% = the carbachol control signal | 220,000 compounds, 0.29% hits;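 active = activation above its plate's cutoff, the mean activation of the plate's test wells plus 3 SD, cut at about 12% in these data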;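 note: 0% = DMSO only wells and 100% = carbachol wells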
Target sequence (Q8TDD5 whole entry, looked up): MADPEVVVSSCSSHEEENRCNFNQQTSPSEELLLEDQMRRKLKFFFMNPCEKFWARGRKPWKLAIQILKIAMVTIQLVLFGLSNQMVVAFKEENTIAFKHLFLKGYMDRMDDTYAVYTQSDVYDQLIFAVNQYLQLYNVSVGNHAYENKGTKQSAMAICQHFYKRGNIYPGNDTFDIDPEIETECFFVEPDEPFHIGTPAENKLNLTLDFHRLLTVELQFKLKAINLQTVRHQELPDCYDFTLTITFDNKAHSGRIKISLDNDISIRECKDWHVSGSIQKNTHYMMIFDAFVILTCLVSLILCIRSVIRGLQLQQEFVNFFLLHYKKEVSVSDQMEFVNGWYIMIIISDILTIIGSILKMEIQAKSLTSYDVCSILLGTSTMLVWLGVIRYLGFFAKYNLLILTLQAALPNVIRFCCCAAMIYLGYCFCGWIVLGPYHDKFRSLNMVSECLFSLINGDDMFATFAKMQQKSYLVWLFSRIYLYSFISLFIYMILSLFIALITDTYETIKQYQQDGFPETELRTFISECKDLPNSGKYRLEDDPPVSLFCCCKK
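Material: HEK293 cells stably carrying human TRPML3-YFP; compound dosing: single dose, 3 µM final nominal compound, 0.3% DMSO final; incubation: 1-h 37 °C dye load, 5-s basal, 120-s post-compound reads; technique: Fluo-8 intracellular calcium fluorescence, excitation 470-495 nm, emission 515-575 nm; read-out basis: percent activation from peak-to-basal fluorescence ratio, scaled between DMSO and carbachol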
OX1R antag-1: antagonists of human orexin 1 receptor. 330,000 compounds, 0.43% hits. CHO/OX1R cells, Fluo-8 calcium fluorescence, orexin A. inhibition, % at 5 µM. AID 434989;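 active = inhibition above its plate's threshold, mean inhibition of all tested compounds on the plate plus 3 SD, cut at about 37% in these data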;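 note: 0% = orexin A challenge wells and 100% = SB-334867-A antagonist wells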
TRPN1 ag: activates the zebrafish TRPN1 channel; HEK293 zebrafish TRPN1-YFP, Fluo-8 calcium fluorescence; 100% = response to 87 µM carbachol; activation, % at 3 µM; 220,000 compounds, 0.18% hits; AID 1424;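 active = activation above its plate's cutoff, the mean activation of test wells on that plate plus 3 SD, cut at about 19% in these data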;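 note: 0% = DMSO alone and 100% = 87 µM carbachol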
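Material: zebrafish TRPN1-YFP in HEK293 cells. Doses: one dose of 3 µM, 0.3% DMSO. Incubation: dye 1 h 37 °C plus 30 min RT. Measured by: intracellular calcium fluorescence with Fluo-8.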
GPR7 antagonist: human neuropeptides B/W receptor 1 antagonism; P48145; AID 1861; 290,000 compounds, 1.1% hits; inhibition, % at 4.4 µM; GPR7-expressing cells, fluorescence antagonist assay; in the data active = inhibition above about 16%, passing the limit was not always enough;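 note: cells stimulated with the agonist NPW; 0% = agonist with vehicle and 100% = vehicle without agonist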
CHO parental Ca: counter-screen: ATP calcium response change in parental CHO cells; AID 463079; inhibition, % at 5.6 µM; 330,000 compounds, 0.63% hits; parental CHO-K1, ATP-induced calcium, Fluo-8 fluorescence;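 active = inhibition above that plate's mean sample inhibition plus 3 SD, cut at about 26% in these data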;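 note: 0% = ATP-challenged DMSO wells and 100% = DMSO wells without ATP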
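material = parental CHO cells | also added = ATP as calcium-mobilizing challenge | dosing = single point at 5.6 µM | detection = intracellular calcium via Fluo-8 no-wash fluorescent dye | read-out = % inhibition | benchmarks = low control ATP plus DMSO, high control DMSO only | repeats = one well per compound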
OX1R antag-2: blocks the human orexin 1 receptor | OX1R-expressing cells, FRET antagonist read-out | inhibition, % at 6.6 µM | 330,000 compounds, 1.8% hits; in the data active = inhibition mostly above about 38%, no sharp cut-off; inactive = mostly below about 40%;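 note: 0% = agonist challenge alone and 100% = reference antagonist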
OX1R Ca confirm: OX1R (human) antagonism, confirmed | shares compounds with OX1R antag-1 | CHO/OX1R cells, orexin A calcium Fluo-8 fluorescence | inhibition, % at 5 µM | 1,100 compounds, 38% hits; in the data active = inhibition above about 29%;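 note: 0% = agonist challenge alone and 100% = reference antagonist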
CHO Ca counter: counter-screen: parental CHO calcium response change, triplicate | shares compounds with OX1R antag-1 | parental CHO-K1, ATP-induced calcium, Fluo-8 fluorescence | inhibition, % at 5.6 µM | 1,100 compounds, 9.3% hits | AID 492965;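 active = inhibition above a per-plate limit, the mean inhibition of that plate's test compounds plus 3 SD, cut at about 25% in these data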;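 note: 0% = ATP challenge with DMSO and 100% = DMSO without ATP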
Starred values were filed as active, the others as inactive.

O=C(Nc1cccc(-n2cnnn2)c1)c1cnccc1Cl was read as OX1R antag-1 -10, GPR7 antagonist 2, CHO parental Ca -2 and OX1R antag-2 6.
NS(=O)(=O)c1ccc(CNC(=O)C(Cc2ccccc2)NS(=O)(=O)c2ccccc2F)cc1 (stereo unspecified) was read as OX1R antag-1 26, GPR7 antagonist 3, CHO parental Ca -1, OX1R antag-2 -12, OX1R Ca confirm -1 and CHO Ca counter -6.
Screening O=[N+]([O-])c1ccc(/C=N\NS(=O)(=O)c2ccc(F)cc2)o1 returned OX1R antag-1 27, GPR7 antagonist 2, CHO parental Ca 1, OX1R antag-2 7, OX1R Ca confirm -3 and CHO Ca counter 3.
COc1ccc(N(CC(=O)Nc2cccc(N(C)S(C)(=O)=O)c2)S(=O)(=O)c2ccc(C)cc2)cc1 was read as TRPML3 ag 0, OX1R antag-1 27, TRPN1 ag 1, GPR7 antagonist -4, CHO parental Ca -4, OX1R antag-2 28, OX1R Ca confirm 10 and CHO Ca counter 1.
CC(=O)N1c2c(cc(Br)cc2S(=O)(=O)NCc2ccc(C)cc2)CC1C (stereo unspecified) was read as OX1R antag-1 -29, GPR7 antagonist 0, CHO parental Ca -10 and OX1R antag-2 16.
Screening O=C(C1CCC(CNS(=O)(=O)c2cccc3nsnc23)CC1)N1CCN(c2ccccn2)CC1 (stereo unspecified) returned TRPML3 ag 1, OX1R antag-1 -11, TRPN1 ag 3, GPR7 antagonist -7, CHO parental Ca 2 and OX1R antag-2 50.
Cc1cnc(C(=O)OCC(=O)Nc2ccc(Oc3ccccc3)cc2)cn1 was read as TRPML3 ag 0, OX1R antag-1 -11, TRPN1 ag 1, GPR7 antagonist 22, CHO parental Ca -2 and OX1R antag-2 7.
Screening CC(=O)Nc1cccc(C(=O)N2CCC(n3nccc3NC(=O)CC(C)C)CC2)c1 returned OX1R antag-1 3, GPR7 antagonist -9, CHO parental Ca 15 and OX1R antag-2 3.
For C[C@H](NC(=O)c1ccc2ccccc2c1)C(=O)N1CCC2(CC1)NCCc1[nH]cnc12 the results were OX1R antag-1 2, GPR7 antagonist -14, CHO parental Ca 4 and OX1R antag-2 -1.
For CC1CN(C(=O)CCC(=O)NCc2ccc(Cl)cc2)c2ccccc2S1 (stereo unspecified) the results were OX1R antag-1 -4, GPR7 antagonist 0, CHO parental Ca 8 and OX1R antag-2 7.
`COC(=O)Cn1c(=O)c2c(nc3n2CC(C)CN3Cc2ccccc2)n(C)c1=O` (stereo unspecified) gave OX1R antag-1 31, GPR7 antagonist 2, CHO parental Ca -5, OX1R antag-2 16, OX1R Ca confirm -6 and CHO Ca counter -6.
`CCn1c2ccc(F)cc2c2nc3ccccc3nc21` gave TRPML3 ag 0, OX1R antag-1 34, TRPN1 ag -1, GPR7 antagonist -13, CHO parental Ca -17, OX1R antag-2 95, OX1R Ca confirm 27 and CHO Ca counter -4.
`C/C(Cl)=C\Cn1c(NCCc2ccccc2)nc2c1c(=O)n(C)c(=O)n2C` gave TRPML3 ag 0, OX1R antag-1 -23, TRPN1 ag 0, GPR7 antagonist -1, CHO parental Ca 0 and OX1R antag-2 7.
For Cc1nn(-c2ccccc2)c(C)c1/C=N/NC(=O)c1cc(-c2cccs2)[nH]n1 the results were TRPML3 ag -1, OX1R antag-1 41, TRPN1 ag 0, GPR7 antagonist 9, CHO parental Ca -15, OX1R antag-2 51, OX1R Ca confirm 65* and CHO Ca counter -11.
Screening CNc1snc(C)c1C(=O)OCC(=O)c1ccc(Cl)cc1 returned OX1R antag-1 37, CHO parental Ca 2, OX1R antag-2 19, OX1R Ca confirm 16 and CHO Ca counter 45*.
COc1ccccc1NC(=O)COC(=O)c1ccc2c(c1)nc(C)n2-c1ccccc1 was read as TRPML3 ag 0, OX1R antag-1 -12, TRPN1 ag 0, GPR7 antagonist -3, CHO parental Ca -19 and OX1R antag-2 19.
For CNC(=O)CSc1cn(CC(=O)N(C(C)C)C(C)C)c2ccccc12 the results were TRPML3 ag 0, OX1R antag-1 -14, TRPN1 ag -1, GPR7 antagonist 6, CHO parental Ca -15 and OX1R antag-2 5.
`O=c1c2ccccc2nc2c3ccccc3c(Cl)nn12` gave TRPML3 ag 0, TRPN1 ag 3 and GPR7 antagonist -5.
`Cc1occc1C(=O)Nc1cc(S(=O)(=O)N2CCOCC2)ccc1OC(C)C` gave OX1R antag-1 -32, CHO parental Ca -21 and OX1R antag-2 5.
CCSC1=N/C(=C\C=C2/Oc3ccccc3N2CC)C(=O)S1 was read as TRPML3 ag 5, OX1R antag-1 32, TRPN1 ag 7, GPR7 antagonist 3, CHO parental Ca 12, OX1R antag-2 42, OX1R Ca confirm 16 and CHO Ca counter 12.
CN(C)c1ccc(/C=N/NC(=O)CN2CCN(c3ccc(F)cc3)CC2)cc1 was read as TRPML3 ag 1, OX1R antag-1 -12, TRPN1 ag 2, GPR7 antagonist -12, CHO parental Ca 1 and OX1R antag-2 4.
FC(F)(F)COc1ccc(-n2ccnc2)nn1 was read as TRPML3 ag 1, OX1R antag-1 21, TRPN1 ag 1, GPR7 antagonist -14, CHO parental Ca 0, OX1R antag-2 12, OX1R Ca confirm 3 and CHO Ca counter 8.
Screening COc1ccc(N/N=C(\C#N)C(N)=O)cc1 returned TRPML3 ag 1, OX1R antag-1 -6, TRPN1 ag 1, GPR7 antagonist -4, CHO parental Ca -12 and OX1R antag-2 12.
CCCCn1c(=O)[nH]c2nc3cc(N)ccc3nc2c1=O was read as TRPML3 ag 30*, OX1R antag-1 61*, TRPN1 ag 42*, GPR7 antagonist 6, CHO parental Ca 36, OX1R antag-2 39, OX1R Ca confirm 35* and CHO Ca counter 29*.
Screening CCN(c1ccccc1)S(=O)(=O)c1ccc(Cl)c(NC(=O)COC(=O)C2CC2C)c1 (stereo unspecified) returned TRPML3 ag -1, OX1R antag-1 27, TRPN1 ag -2, GPR7 antagonist -15, CHO parental Ca 10, OX1R antag-2 17, OX1R Ca confirm -5 and CHO Ca counter -8.
CCOC(=O)c1ccccc1NC(=O)c1ccccc1SC was read as TRPML3 ag -1, OX1R antag-1 53*, TRPN1 ag -3, GPR7 antagonist -20, CHO parental Ca 5, OX1R antag-2 7, OX1R Ca confirm -15 and CHO Ca counter -20.

Source: PubChem BioAssay (The Scripps Research Institute Molecular Screening Center)
